According to ChEMBL document CHEMBL1944524, “Synthesis and structure-activity relationship of 5-pyridazin-3-one phenoxypiperidines as potent, selective histamine H(3) receptor inverse agonists” (Bioorg Med Chem Lett, 2012):

Legend:
Histamine H3 receptor [1] = target: Histamine H3 receptor (Rattus norvegicus, UniProt Q9QYN8); experiment: Displacement of [3H]N-alpha-methylhistamine from rat histamine H3 receptor expressed in CHO cells; assay type: cell-based
[2] = Oral bioavailability in rat; assay type: ADME, organism-based; details: in vivo
Procedure, shortened: (§1)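 Rat PK study, dosed 1 mg/kg iv plus 10 or 5 mg/kg po. iv vehicle 3% DMSO, 30% solutol, 67% phosphate buffered saline; oral vehicle 50% Tween 80, 40% propylene carbonate, 10% propylene glycol.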

Histamine H3 receptor [3] = target: Histamine H3 receptor (Homo sapiens, UniProt Q9Y5N1); experiment: Displacement of [3H]N-alpha-methylhistamine from human histamine H3 receptor expressed in CHO cells; assay type: cell-based
[4] = target: Voltage-gated inwardly rectifying potassium channel KCNH2 (Homo sapiens, UniProt Q12809); experiment: Inhibition of human ERG by patch clamp assay
[5] = Volume of distribution in rat at 1 mg/kg, iv; assay type: ADME, organism-based; parameters: dose 1 mg/kg, route intravenous; details: in vivo; procedure, shortened: as §1
[6] = Cmax in rat at 10 mg/kg, po; assay type: ADME, organism-based; parameters: dose 10 mg/kg, route oral; details: in vivo; procedure, shortened: as §1
[7] = Tmax in rat at 10 mg/kg, po; assay type: ADME, organism-based; parameters: dose 10 mg/kg, route oral; details: in vivo; procedure, shortened: as §1
[8] = AUC in rat at 10 mg/kg, po; assay type: ADME, organism-based; parameters: dose 10 mg/kg, route oral; details: plasma; procedure, shortened: as §1
[9] = Ratio of drug level in brain to plasma in rat at 10 mg/kg, ip after 6 hrs; assay type: ADME, organism-based; parameters: dose 10 mg/kg, route intraperitoneal; details: read-out: BPR
Procedure, shortened: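 Brain and plasma levels measured in rat 6 h after a 10 mg/kg ip dose; value is brain/plasma ratio.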

[10] = Half life in rat at 1 mg/kg, iv; assay type: ADME, organism-based; parameters: dose 1 mg/kg, route intravenous; details: in vivo; procedure, shortened: as §1
[11] = Clearance in rat at 1 mg/kg, iv; assay type: ADME, organism-based; parameters: dose 1 mg/kg, route intravenous; details: in vivo; procedure, shortened: as §1
[12] = Cmax in rat at 5 mg/kg, po; assay type: ADME, organism-based; parameters: dose 5 mg/kg, route oral; details: in vivo; procedure, shortened: as §1
[13] = Tmax in rat at 5 mg/kg, po; assay type: ADME, organism-based; parameters: dose 5 mg/kg, route oral; details: in vivo; procedure, shortened: as §1
[14] = Oral bioavailability in rat at 5 mg/kg; assay type: ADME, organism-based; details: in vivo; procedure, shortened: as §1
[15] = AUC in rat at 5 mg/kg, po; assay type: ADME, organism-based; parameters: dose 5 mg/kg, route oral; details: plasma; procedure, shortened: as §1
[16] = Half life in human liver microsomes; assay type: ADME, Microsome
Procedure, shortened: (§2)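 Stability in liver microsomes from rat, dog or human; half-life (min) determined.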

[17] = Half life in rat liver microsomes; assay type: ADME, Microsome; procedure, shortened: as §2
[18] = Half life in dog liver microsomes; assay type: ADME, Canis lupus familiaris, Microsome; procedure, shortened: as §2
[19] = Inhibition of cytochrome P450; assay type: ADME
Procedure, shortened: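 CYP inhibition assessed against 5 CYP isoforms; IC50 determined.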

[20] = target: Histamine H1 receptor (Homo sapiens) (UniProt P35367); experiment: Inhibition of human histamine H1 receptor at 10 uM
Procedure, shortened: (§3)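 Selectivity screen against human H1, H2 and H4 receptors; percent inhibition at 10 µM.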

[21] = target: Histamine H2 receptor (Homo sapiens) (UniProt P25021); experiment: Inhibition of human histamine H2 receptor at 10 uM; procedure, shortened: as §3
[22] = target: Histamine H4 receptor (Homo sapiens) (UniProt Q9H3N8); experiment: Inhibition of human histamine H4 receptor at 10 uM; procedure, shortened: as §3
[23] = target: T1, Muscarinic acetylcholine receptor M2 (Homo sapiens, UniProt P08172); experiment: Inhibition of muscarinic M2 receptor
T1 sequence (P08172 whole entry): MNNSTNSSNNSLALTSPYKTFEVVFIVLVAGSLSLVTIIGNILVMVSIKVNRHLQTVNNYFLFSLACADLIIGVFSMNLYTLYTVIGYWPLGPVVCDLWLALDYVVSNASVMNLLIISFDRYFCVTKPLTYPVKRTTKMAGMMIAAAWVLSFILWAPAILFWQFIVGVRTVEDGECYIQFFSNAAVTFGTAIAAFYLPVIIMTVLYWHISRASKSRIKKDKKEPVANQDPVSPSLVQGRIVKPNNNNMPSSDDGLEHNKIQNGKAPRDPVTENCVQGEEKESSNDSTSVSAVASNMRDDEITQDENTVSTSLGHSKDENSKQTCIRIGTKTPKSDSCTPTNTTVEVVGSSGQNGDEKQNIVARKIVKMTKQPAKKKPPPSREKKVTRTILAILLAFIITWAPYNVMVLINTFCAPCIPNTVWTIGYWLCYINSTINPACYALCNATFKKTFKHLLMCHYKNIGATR

Sequence of Histamine H3 receptor (Rattus norvegicus, UniProt Q9QYN8) (Q9QYN8 whole entry): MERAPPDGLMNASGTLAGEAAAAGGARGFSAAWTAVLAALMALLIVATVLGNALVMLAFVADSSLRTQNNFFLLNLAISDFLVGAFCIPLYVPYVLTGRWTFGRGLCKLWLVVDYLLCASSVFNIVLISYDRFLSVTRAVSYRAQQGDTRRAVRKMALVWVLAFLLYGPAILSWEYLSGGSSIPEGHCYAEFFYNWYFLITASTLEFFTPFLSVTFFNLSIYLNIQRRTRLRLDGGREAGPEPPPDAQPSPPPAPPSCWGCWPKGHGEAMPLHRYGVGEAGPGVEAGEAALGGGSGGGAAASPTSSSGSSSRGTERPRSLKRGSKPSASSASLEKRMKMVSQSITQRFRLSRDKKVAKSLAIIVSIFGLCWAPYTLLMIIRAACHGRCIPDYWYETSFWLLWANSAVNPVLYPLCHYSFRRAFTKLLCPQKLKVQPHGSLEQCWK
Sequence of Histamine H3 receptor (Homo sapiens, UniProt Q9Y5N1) (Q9Y5N1 whole entry): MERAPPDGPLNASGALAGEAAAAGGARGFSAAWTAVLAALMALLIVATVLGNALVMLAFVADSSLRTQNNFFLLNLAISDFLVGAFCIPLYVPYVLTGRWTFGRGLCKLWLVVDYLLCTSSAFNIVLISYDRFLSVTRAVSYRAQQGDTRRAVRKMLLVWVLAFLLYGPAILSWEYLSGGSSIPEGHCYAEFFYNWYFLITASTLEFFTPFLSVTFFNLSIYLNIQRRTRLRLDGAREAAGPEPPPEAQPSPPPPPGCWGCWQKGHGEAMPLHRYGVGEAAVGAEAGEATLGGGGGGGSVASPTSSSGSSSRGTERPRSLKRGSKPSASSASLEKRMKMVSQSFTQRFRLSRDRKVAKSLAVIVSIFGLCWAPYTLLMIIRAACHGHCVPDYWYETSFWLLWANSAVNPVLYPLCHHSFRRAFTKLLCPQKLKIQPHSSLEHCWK
Sequence of Voltage-gated inwardly rectifying potassium channel KCNH2 (Q12809 whole entry): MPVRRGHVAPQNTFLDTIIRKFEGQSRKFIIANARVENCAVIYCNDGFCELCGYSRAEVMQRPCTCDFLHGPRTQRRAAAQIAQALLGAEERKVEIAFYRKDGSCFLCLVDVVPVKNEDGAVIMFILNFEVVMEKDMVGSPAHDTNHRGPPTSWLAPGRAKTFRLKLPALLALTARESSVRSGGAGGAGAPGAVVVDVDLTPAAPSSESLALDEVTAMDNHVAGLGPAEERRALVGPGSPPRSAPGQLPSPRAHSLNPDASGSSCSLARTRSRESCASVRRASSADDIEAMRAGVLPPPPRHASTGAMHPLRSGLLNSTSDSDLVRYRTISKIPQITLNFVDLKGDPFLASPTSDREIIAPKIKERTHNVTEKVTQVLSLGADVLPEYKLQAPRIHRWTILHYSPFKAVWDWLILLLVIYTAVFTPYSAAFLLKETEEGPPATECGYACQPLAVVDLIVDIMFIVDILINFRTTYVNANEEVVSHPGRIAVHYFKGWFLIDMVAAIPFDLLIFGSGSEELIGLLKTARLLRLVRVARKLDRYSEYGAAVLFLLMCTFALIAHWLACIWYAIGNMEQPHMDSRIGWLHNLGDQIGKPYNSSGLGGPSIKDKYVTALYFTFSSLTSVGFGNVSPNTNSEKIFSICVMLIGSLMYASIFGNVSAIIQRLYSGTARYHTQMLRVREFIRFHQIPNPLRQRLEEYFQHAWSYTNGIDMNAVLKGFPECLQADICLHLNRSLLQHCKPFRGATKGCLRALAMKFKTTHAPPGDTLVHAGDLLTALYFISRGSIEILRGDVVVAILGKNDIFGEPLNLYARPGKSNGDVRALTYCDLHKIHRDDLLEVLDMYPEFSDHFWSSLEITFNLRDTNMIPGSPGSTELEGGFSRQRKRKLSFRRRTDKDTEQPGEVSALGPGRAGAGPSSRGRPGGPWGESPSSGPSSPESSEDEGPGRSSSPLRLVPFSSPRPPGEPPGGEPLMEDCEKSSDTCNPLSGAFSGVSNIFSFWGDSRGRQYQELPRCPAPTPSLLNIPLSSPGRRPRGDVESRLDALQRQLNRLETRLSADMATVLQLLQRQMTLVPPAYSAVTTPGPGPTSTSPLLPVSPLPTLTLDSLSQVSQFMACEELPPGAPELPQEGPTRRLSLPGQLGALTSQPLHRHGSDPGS
Sequence of Histamine H1 receptor (Homo sapiens) (P35367 whole entry): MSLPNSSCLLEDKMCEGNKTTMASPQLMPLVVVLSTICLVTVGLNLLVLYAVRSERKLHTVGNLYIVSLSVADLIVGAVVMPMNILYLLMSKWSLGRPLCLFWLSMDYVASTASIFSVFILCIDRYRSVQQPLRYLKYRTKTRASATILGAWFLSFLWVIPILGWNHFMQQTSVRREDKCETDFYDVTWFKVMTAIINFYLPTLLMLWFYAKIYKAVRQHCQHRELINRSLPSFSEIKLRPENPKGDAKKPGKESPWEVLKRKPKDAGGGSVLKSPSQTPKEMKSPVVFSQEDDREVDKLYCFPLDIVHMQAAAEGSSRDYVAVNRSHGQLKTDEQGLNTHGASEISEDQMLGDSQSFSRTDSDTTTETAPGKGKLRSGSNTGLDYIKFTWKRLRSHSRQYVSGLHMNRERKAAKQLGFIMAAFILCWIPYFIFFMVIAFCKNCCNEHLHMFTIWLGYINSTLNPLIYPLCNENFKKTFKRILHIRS
Sequence of Histamine H4 receptor (Homo sapiens) (Q9H3N8 whole entry): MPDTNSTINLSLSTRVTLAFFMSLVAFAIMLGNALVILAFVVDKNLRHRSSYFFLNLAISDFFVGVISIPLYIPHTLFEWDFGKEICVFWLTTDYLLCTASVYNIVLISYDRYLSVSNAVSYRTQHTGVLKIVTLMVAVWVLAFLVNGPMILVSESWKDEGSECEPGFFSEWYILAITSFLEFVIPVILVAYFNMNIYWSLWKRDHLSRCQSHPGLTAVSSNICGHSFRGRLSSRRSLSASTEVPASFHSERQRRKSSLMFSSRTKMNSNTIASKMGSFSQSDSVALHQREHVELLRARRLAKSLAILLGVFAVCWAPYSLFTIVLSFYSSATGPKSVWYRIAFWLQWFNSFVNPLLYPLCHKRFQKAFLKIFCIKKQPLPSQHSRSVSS
Sequence of Histamine H2 receptor (Homo sapiens) (P25021 whole entry): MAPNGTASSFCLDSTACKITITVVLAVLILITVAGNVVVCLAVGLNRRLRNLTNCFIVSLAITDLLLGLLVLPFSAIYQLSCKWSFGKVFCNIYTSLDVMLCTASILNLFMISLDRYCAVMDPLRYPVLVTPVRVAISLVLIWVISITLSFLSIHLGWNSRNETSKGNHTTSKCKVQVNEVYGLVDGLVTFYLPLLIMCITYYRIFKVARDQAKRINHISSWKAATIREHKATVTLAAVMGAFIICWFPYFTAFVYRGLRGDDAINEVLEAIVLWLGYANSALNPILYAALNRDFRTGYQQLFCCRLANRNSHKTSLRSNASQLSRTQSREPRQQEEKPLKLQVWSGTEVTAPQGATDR

Compound `O=c1cc(-c2ccc(OC3CCN(C4CCC4)CC3)cc2)cn[nH]1` has a Ki (Histamine H3 receptor [1]) of 2 nM, a bioavailability [2] of 21% and a Ki (Histamine H3 receptor [3]) of 2 nM. For the same compound, the IC50 [4] was 2000 nM.
In the case of `C[C@@H]1CCCN1CCCOc1ccc(-c2cn[nH]c(=O)c2)cc1`, the Vd [5] is reported as 0.8 L/kg, the Cmax [6] is reported as 446 ng/mL and the Tmax [7] is reported as 2 h. It also gave an AUC [8] of 4210 ng·h/mL, a Kp at 6 h [9] of 1.8 and a Ki (Histamine H3 receptor [1]) of 8.5 nM. The Ki (Histamine H3 receptor [3]) was 2.8 nM.
In the case of `Cc1nn(-c2ccccn2)c(=O)cc1-c1ccc(OC2CCN(C3CCC3)CC2)cc1`, the half-life [10] is reported as 1.3 h, the Vd [5] is reported as 1.4 L/kg and the clearance [11] is reported as 13 mL/min/kg. The Kp at 6 h [9] was 1.6, the Ki (Histamine H3 receptor [1]) was 9 nM and the Cmax [12] was 287 ng/mL. The Tmax [13] was 3.2 h, the bioavailability [14] was 22% and the AUC [15] was 1500 ng·h/mL. It also gave a Ki (Histamine H3 receptor [3]) of 3 nM, a half-life [16] of over 0.667 h and a half-life [17] of over 0.667 h. It also gave a half-life [18] of over 0.667 h, an IC50 [19] of over 30000 nM and an inhibition [20] of under 30%. The inhibition [21] was under 30%, the inhibition [22] was under 30% and the IC50 [23] was 340 nM.
